Reference: ChEMBL document CHEMBL1817556, “Substituted lactam and cyclic azahemiacetals modulate Pseudomonas aeruginosa quorum sensing” (Bioorg Med Chem, 2011)
Each block holds one compound with its values, some of them ahead of it.

Tests used:
[1] = target: T1, Acyl-homoserine-lactone synthase (Pseudomonas aeruginosa (strain ATCC 15692 / PAO1 / 1C / PRS 101 / LMG12228)) (UniProt P33883); experiment: Modulation of Pseudomonas aeruginosa lacZ-fused lasI expressed in Escherichia coli DH5alpha co-expressing pBAD-lasR assessed as 3-oxo-C12-AHL-induced effect at 0.23 mM after 3 hrs by beta-galactosidase assay relative to control
T1 sequence (whole entry): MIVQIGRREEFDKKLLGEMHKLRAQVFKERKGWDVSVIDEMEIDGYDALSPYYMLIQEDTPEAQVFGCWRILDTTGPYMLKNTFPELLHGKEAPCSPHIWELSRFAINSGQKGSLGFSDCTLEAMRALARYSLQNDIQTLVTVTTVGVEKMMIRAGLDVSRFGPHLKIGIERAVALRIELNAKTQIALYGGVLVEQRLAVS
In short: (§1)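 E. coli DH5α carrying pSC11 (PlasI-lacZ translational fusion) and pJN105L (PBAD-lasR) was grown overnight in LB with ampicillin (100 μg/ml) and gentamicin (15 μg/ml), then diluted to OD600 0.150. Arabinose (0.2% w/v), 3-oxo-C12-AHL (2 μM) and test compound or DMSO were added. Cultures were shaken 3 h at 37 °C. β-Galactosidase activity was read in Miller units and expressed as % of the solvent sample. Triplicates per biological replicate, repeated at least twice; paired two-tailed t-test.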

[2] = target: 3-(3-hydroxydecanoyloxy)decanoate synthase (Pseudomonas aeruginosa (strain ATCC 15692 / PAO1 / 1C / PRS 101 / LMG12228)) (UniProt Q51559); experiment: Modulation of Pseudomonas aeruginosa lacZ-fused rhlA expressed in Escherichia coli DH5alpha co-expressing Ptac-rhlR assessed as C4-AHL-induced effect at 0.93 mM after 4 hrs by beta-galactosidase assay relative to control
In short: (§2)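 E. coli DH5α carrying pECP61.5 (Ptac-rhlR, PrhlA-lacZ), grown overnight in LB with ampicillin 100 μg/ml and diluted to OD600 0.150. At OD600 1.0, 1 mM IPTG, 2 μM C4-HSL and compound or DMSO were added. Cultures were shaken 4 h at 37 °C, then β-galactosidase was read in Miller units. Activity is % of solvent sample, from triplicates per biological replicate, with at least two repeats.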

[3] = target: 3-(3-hydroxydecanoyloxy)decanoate synthase (Pseudomonas aeruginosa (strain ATCC 15692 / PAO1 / 1C / PRS 101 / LMG12228)) (UniProt Q51559); experiment: Modulation of Pseudomonas aeruginosa lacZ-fused rhlA expressed in Escherichia coli DH5alpha co-expressing Ptac-rhlR assessed as C4-AHL-induced effect at 0.23 mM after 4 hrs by beta-galactosidase assay relative to control
In short: (§3)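 rhl reporter: E. coli DH5α carrying pECP61.5 (Ptac-rhlR, PrhlA-lacZ) was grown overnight in LB with ampicillin (100 μg/ml) only, then diluted to OD600 0.150. It was induced with 1 mM IPTG, and 2 μM C4-HSL plus compound or DMSO were added at OD600 1.0. Cultures were shaken 4 h at 37 °C. β-Galactosidase activity was read in Miller units as % of the solvent sample. Triplicates per biological replicate, at least two repeats; paired two-tailed t-test.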

[4] = target: T1, Acyl-homoserine-lactone synthase (Pseudomonas aeruginosa (strain ATCC 15692 / PAO1 / 1C / PRS 101 / LMG12228)); experiment: Modulation of Pseudomonas aeruginosa lacZ-fused lasI expressed in Escherichia coli DH5alpha co-expressing pBAD-lasR assessed as 3-oxo-C12-AHL-induced effect at 0.47 mM after 3 hrs by beta-galactosidase assay relative to control; in short: as §1
[5] = target: T1, Acyl-homoserine-lactone synthase (Pseudomonas aeruginosa (strain ATCC 15692 / PAO1 / 1C / PRS 101 / LMG12228)); experiment: Modulation of Pseudomonas aeruginosa lacZ-fused lasI expressed in Escherichia coli DH5alpha co-expressing pBAD-lasR assessed as 3-oxo-C12-AHL-induced effect at 0.70 mM after 3 hrs by beta-galactosidase assay relative to control; in short: as §1
[6] = target: T1, Acyl-homoserine-lactone synthase (Pseudomonas aeruginosa (strain ATCC 15692 / PAO1 / 1C / PRS 101 / LMG12228)); experiment: Modulation of Pseudomonas aeruginosa lacZ-fused lasI expressed in Escherichia coli DH5alpha co-expressing pBAD-lasR assessed as 3-oxo-C12-AHL-induced effect at 0.93 mM after 3 hrs by beta-galactosidase assay relative to control; in short: as §1
[7] = target: 3-(3-hydroxydecanoyloxy)decanoate synthase (Pseudomonas aeruginosa (strain ATCC 15692 / PAO1 / 1C / PRS 101 / LMG12228)) (UniProt Q51559); experiment: Modulation of Pseudomonas aeruginosa lacZ-fused rhlA expressed in Escherichia coli DH5alpha co-expressing Ptac-rhlR assessed as C4-AHL-induced effect at 0.70 mM after 4 hrs by beta-galactosidase assay relative to control; in short: as §2
[8] = target: 3-(3-hydroxydecanoyloxy)decanoate synthase (Pseudomonas aeruginosa (strain ATCC 15692 / PAO1 / 1C / PRS 101 / LMG12228)) (UniProt Q51559); experiment: Modulation of Pseudomonas aeruginosa lacZ-fused rhlA expressed in Escherichia coli DH5alpha co-expressing Ptac-rhlR assessed as C4-AHL-induced effect at 0.47 mM after 4 hrs by beta-galactosidase assay relative to control; in short: as §3
[9] = target: T2, Transcriptional activator protein LasR (Pseudomonas aeruginosa (strain ATCC 15692 / PAO1 / 1C / PRS 101 / LMG12228), UniProt P25084); experiment: Inhibition of Pseudomonas aeruginosa LasR
T2 sequence (P25084 whole entry): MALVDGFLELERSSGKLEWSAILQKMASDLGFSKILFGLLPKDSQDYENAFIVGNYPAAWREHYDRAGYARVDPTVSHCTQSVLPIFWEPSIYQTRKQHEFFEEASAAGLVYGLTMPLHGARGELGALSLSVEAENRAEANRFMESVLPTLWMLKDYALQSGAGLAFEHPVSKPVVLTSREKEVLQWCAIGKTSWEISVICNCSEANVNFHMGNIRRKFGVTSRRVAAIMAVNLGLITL

[10] = target: T1, Acyl-homoserine-lactone synthase (Pseudomonas aeruginosa (strain ATCC 15692 / PAO1 / 1C / PRS 101 / LMG12228)); experiment: Modulation of Pseudomonas aeruginosa lacZ-fused lasI expressed in Escherichia coli DH5alpha co-expressing pBAD-lasR at 0.002 mM after 3 hrs by beta-galactosidase assay relative to control; in short: as §1

SMILES: CCCCCCSC[C@@H]1CCC(=O)N1
Activity [1]: 106%
Activity [2]: 145%
Activity [3]: 126%
Activity [4]: 87%
Activity [5]: 74%
Activity [6]: 61%
Activity [7]: 130%
Activity [8]: 126%

SMILES: O=C(Cc1cccc([N+](=O)[O-])c1)N[C@H]1CCOC1=O
IC50 [9]: 610 nM

SMILES: CCCCCCCCCCCC(=O)N[C@H]1CCSC1=O
IC50 [9]: 40 nM

More lines, now with the values ahead:

IC50 [9]: 10000 nM
SMILES: CCCCCCCCCC(=O)CC(=O)NC1CCCCC1=O (configuration not stated)

Activity [10]: 100%
SMILES: CCCCCCCCCC(=O)CC(=O)N[C@H]1CCOC1=O
